Measurements: publication PMC3529145 (Bioconjugate chemistry, 2012)
No end group written: not given here.

Assays:
Assay type in all cases: in vivo, mouse
[1] = tested on: LNCaP tumors; test: Postmortem biodistribution, LNCaP tumor uptake and tumor-to-tissue ratios; conditions: for LNCaP Tumor/kidney ratio: biodistribution
[2] = tested on: LNCaP tumor; test: Small-animal PET imaging, LNCaP tumor xenograft; conditions: for radioactivity accumulation in LNCaP tumor (PET): PET ROI analysis, i.v. tail vein, dual tumor bearing mice n = 4
How it was run: (§1)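 Male athymic nude mice carried LNCaP (right shoulder, implanted 14 days earlier) and PC-3 (left shoulder) xenografts, each 100–200 mm3 (n = 4). Dosing was by tail vein: 160–170 μCi of labelled peptide in 200 μL 3% EtOH/saline, or 260 μCi of control peptide in 200 μL PBS. Static 15-min microPET scans were taken at 2 and 4 h under isoflurane. Decay-corrected ROI values were expressed as %ID/g by phantom calibration.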

[3] = tested on: PC-3 tumor; test: Small-animal PET imaging, PC-3 tumor xenograft; conditions: PET ROI analysis, i.v. tail vein, dual tumor bearing mice n = 4
How it was run: as §1

ACEQNPIYWARYAKWLFTTPLLLLKLALLVDADEGTG-OH [[^18F]-5]
LNCaP Tumor/kidney ratio ([1]; 2 h p.i.): 0.4
LNCaP Tumor/blood ratio ([1]; mouse, in vivo): 0.1
LNCaP Tumor/liver ratio ([1]; mouse, in vivo): 0.2
LNCaP Tumor/muscle ratio ([1]; mouse, in vivo): 0.4
tumor accumulation observed by PET (in words) ([2]; PET images of mice bearing LNCaP and PC-3 tumors, negative control): lack of any tumor accumulation

ACEQNPIYWARYADWLFTTPLLLLDLALLVDADEGTG-CO2H [[^18F]-4a]
LNCaP Tumor/kidney ratio ([1]; 2 h p.i.): 0.3
LNCaP Tumor/kidney ratio ([1]; 4 h p.i.): 0.3
LNCaP Tumor/liver ratio ([1]; mouse, in vivo): 0.2
radioactivity accumulation in PC-3 tumor (PET) ([3]; 2 h p.i.): 4.2 ± 0.4 %ID/g
radioactivity accumulation in PC-3 tumor (PET) ([3]; 4 h p.i.): 5.4 ± 0.5 %ID/g
radioactivity accumulation in LNCaP tumor (PET) ([2]; 2 h p.i.): 8.3 ± 1.5 %ID/g
radioactivity accumulation in LNCaP tumor (PET) ([2]; 4 h p.i.): 8.5 ± 1.3 %ID/g
